In one experiment the test system is Giardia intestinalis. Briefly: Antiprotozoal activity against axenically grown trophozoites of Giardia lamblia IMSS:0989:1 after 48 hrs by MTT method. Format: functional, organism-based. Conditions: Giardia duodenalis. In a few lines: (§1)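 Log-phase trophozoites from axenic culture: E. histolytica in TYI-S-33 with 10% bovine serum (inoculum 6 × 10³/mL), G. lamblia in modified TYI-S-33 with 10% calf serum (inoculum 5 × 10⁴/mL). Test material in DMSO/medium at 2.5–200 µg/mL, 48 h, 37 °C. Counted by haemocytometer, then MTT (0.075% final) plus PMS, 45 min, A570. Inhibition converted to probits and regressed on log concentration to give IC50. Duplicates, repeated at least three times.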
A general note: Tetrazolium dyes change colour on reduction, which living cells bring about.

Another experiment concerns Entamoeba histolytica. Briefly: Antiprotozoal activity against axenically grown trophozoites of Entamoeba histolytica HM1-IMSS after 48 hrs by MTT method. Format: functional, organism-based. In a few lines: as §1
Another experiment concerns MCF7. Briefly: Cytotoxicity against human MCF7 cells after 7 days by MTT method. Format: functional, cell-based. In a few lines:
(§2)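 Run at the Purdue Cell Culture Laboratory as a seven-day MTT assay on human solid tumour lines, with adriamycin as the positive control.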

The test system of another experiment is HT-29. Briefly: Cytotoxicity against human HT-29 cells after 7 days by MTT method. Format: functional, cell-based. In a few lines:
as §2

In another experiment the test system is A549. The experiment in a line: Cytotoxicity against human A549 cells after 7 days by MTT method. In kind it is functional, cell-based. An outline of the steps:
as §2

Molecules are shown by their SMILES. Values after ≈ are worked out from the molar mass of the structure shown. Active and inactive are the calls of the source. The calls are words filed in the database; no cut-off is given here.

Results on 6 compounds are retold here after ChEMBL document CHEMBL1141844, “Geranins A and B, new antiprotozoal A-type proanthocyanidins from Geranium niveum” (J Nat Prod, 1999).

One may read the IC50 as the concentration needed to halve the response being measured. The low end stands for higher potency, the high end for lower potency.

For the compound `CC1(C)CC[C@]2(C(=O)O)CC[C@]3(C)C(=CC[C@@H]4[C@@]5(C)CC[C@H](C(=O)/C=C/c6ccc(O)c(O)c6)C(C)(C)[C@@H]5CC[C@]43C)[C@@H]2C1`, the IC50 came to 31.2 µg/mL (≈ 51.8 µM) with Giardia intestinalis and 22.6 µg/mL (≈ 37.5 µM) in the experiment on Entamoeba histolytica. In addition, the result in the experiment with MCF7, in the experiment on HT-29 and in the experiment on A549 was inactive.
Regarding `COC(=O)c1cc(O)c(O)c(O)c1` [GALLIC ACID METHYL ESTER], the values for the IC50 in the experiment on Giardia intestinalis and in the experiment on Entamoeba histolytica were 49.2 µg/mL (≈ 267 µM) and 144 µg/mL (≈ 780 µM), respectively. The outcome with MCF7, with HT-29 and with A549 was inactive.
On to `Oc1ccc([C@H]2Oc3c(c(O)cc4c3[C@H]3c5c(O)cc(O)cc5O[C@@](c5ccc(O)cc5)(O4)[C@@H]3O)C[C@@H]2O)cc1` [GERANIN A], for which the IC50 in the experiment on Giardia intestinalis worked out at 2.4 µg/mL (≈ 4.41 µM); in the experiment with Entamoeba histolytica it was 185 µg/mL (≈ 339 µM). For the same compound, the outcome in the experiment with MCF7, in the experiment on HT-29 and with A549 was inactive.
With `Oc1ccc([C@H]2Oc3c(c(O)cc4c3[C@H]3c5c(O)cc(O)cc5O[C@@](c5ccc(O)c(O)c5)(O4)[C@@H]3O)C[C@@H]2O)cc1` [GERANIN B], the figures for the IC50 with Giardia intestinalis and in the experiment on Entamoeba histolytica were 6 µg/mL (≈ 10.7 µM) and 13.6 µg/mL (≈ 24.3 µM), respectively. The outcome with MCF7, in the experiment with HT-29 and in the experiment on A549 was inactive.
As to `O=c1c(O[C@@H]2O[C@H](CO)[C@H](O)[C@H](O)[C@H]2O)c(-c2ccc(O)c(O)c2)oc2cc(O)cc(O)c12` [HYPEROSIDE], the values for the IC50 with Giardia intestinalis and with Entamoeba histolytica were 85.1 µg/mL (≈ 183 µM) and 109 µg/mL (≈ 235 µM), respectively. Moreover, the outcome with MCF7, in the experiment with HT-29 and with A549 was inactive.
The compound `Cc1ncc([N+](=O)[O-])n1CCO` [METRONIDAZOLE] showed an IC50 with Entamoeba histolytica of 0.04 µg/mL (≈ 0.234 µM). Besides, the outcome in the experiment with MCF7, in the experiment with HT-29 and in the experiment with A549 was inactive.
